The values below come from ChEMBL document CHEMBL1143746, “Synthesis and biological evaluation of sulfonylhydrazone-substituted imidazo[1,2-a]pyridines as novel PI3 kinase p110alpha inhibitors” (Bioorg Med Chem, 2007).

For test [1], the target named is Phosphatidylinositol 4,5-bisphosphate 3-kinase catalytic subunit alpha isoform (Bos taurus, UniProt P32871). Put plainly: Inhibition of GST-tagged bovine p110-alpha expressed in SF9/Baculovirus system by SPA.
In test [2] the test system is A-375. Put plainly: Inhibition of serum-induced proliferation of human A375 cells. In kind it is functional, cell-based. In short, it runs like this: (§1)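 Cells were grown in DMEM with 10% FBS and penicillin/streptomycin and seeded at 1 × 10⁴ per well onto pre-spotted compound. After 46 h, Alamar blue was added. Fluorescence (ex 544/em 590 nm) was read 2 h later.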

For test [3], the target named is Phosphatidylinositol 4,5-bisphosphate 3-kinase catalytic subunit gamma isoform (Homo sapiens, UniProt P48736). Nature of the test: Inhibition of His-tagged human p110gamma expressed in SF9/Baculovirus system by SPA.
In test [4] the target is Phosphatidylinositol 4-phosphate 3-kinase C2 domain-containing subunit beta (Homo sapiens, UniProt O00750). Nature of the test: Inhibition of glu-tagged PI3K C2-beta expressed in SF9/Baculovirus system by SPA.
In test [5] the test system is HeLa. Nature of the test: Inhibition of serum-induced proliferation of human HeLa cells. In kind it is functional, cell-based. In short, it runs like this: as §1
Test [6] has as its system A549. Nature of the test: Inhibition of serum-induced proliferation of human A549 cells. In kind it is functional, cell-based. In short, it runs like this: as §1
In test [7] the test system is MCF7. Put plainly: Inhibition of serum-induced proliferation of human MCF7 cells. It counts as functional, cell-based.
For test [8], the system named is MCF7. Put plainly: Inhibition of serum-induced proliferation of human adriamycin-resistant MCF7 cells. In kind it is functional, cell-based.
Test [9] concerns HeLa. Put plainly: Suppression of tumor growth in human HeLa cell xenografted BALB/c nude mouse at 50 mg/kg/day, ip after 2 weeks. In kind it is functional. Conditions: route intraperitoneal. The method, boiled down:
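Female Balb/c-nu/nu mice, five per group, received 5 × 10⁶ HeLa cells subcutaneously in the hind quarters. Once tumors reached about 100 mm³, the compound was given i.p. at 50 mg/kg daily for 2 weeks. Tumor growth was compared with vehicle, and body weight was monitored.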

Chain of Phosphatidylinositol 4,5-bisphosphate 3-kinase catalytic subunit alpha isoform (P32871 whole entry, canonical isoform): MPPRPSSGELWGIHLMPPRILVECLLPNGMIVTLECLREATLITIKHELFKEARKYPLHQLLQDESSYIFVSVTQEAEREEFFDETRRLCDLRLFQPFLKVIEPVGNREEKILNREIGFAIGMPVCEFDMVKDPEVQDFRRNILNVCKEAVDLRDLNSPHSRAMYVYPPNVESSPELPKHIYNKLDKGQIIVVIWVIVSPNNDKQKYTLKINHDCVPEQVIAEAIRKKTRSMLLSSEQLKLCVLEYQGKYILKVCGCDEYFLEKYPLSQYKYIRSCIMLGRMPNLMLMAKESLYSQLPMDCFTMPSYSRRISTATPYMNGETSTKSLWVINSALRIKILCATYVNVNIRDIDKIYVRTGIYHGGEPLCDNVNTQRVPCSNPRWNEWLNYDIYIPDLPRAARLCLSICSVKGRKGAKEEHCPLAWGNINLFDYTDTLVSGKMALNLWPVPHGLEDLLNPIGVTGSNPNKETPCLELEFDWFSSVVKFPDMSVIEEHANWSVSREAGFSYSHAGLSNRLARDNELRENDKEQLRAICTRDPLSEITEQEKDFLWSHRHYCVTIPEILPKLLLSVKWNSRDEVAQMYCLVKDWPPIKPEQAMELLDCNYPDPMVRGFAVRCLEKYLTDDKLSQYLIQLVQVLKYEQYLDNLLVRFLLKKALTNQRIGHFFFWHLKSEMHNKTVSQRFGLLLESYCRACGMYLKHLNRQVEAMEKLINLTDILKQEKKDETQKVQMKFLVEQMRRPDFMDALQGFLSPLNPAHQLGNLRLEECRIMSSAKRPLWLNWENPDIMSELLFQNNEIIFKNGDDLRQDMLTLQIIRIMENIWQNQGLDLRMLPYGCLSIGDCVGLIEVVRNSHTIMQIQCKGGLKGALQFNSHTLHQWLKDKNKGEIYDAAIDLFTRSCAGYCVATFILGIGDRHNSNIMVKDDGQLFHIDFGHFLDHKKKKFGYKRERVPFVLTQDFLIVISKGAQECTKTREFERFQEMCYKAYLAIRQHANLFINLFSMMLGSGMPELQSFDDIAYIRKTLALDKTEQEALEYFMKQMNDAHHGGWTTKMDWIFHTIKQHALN
Chain of Phosphatidylinositol 4-phosphate 3-kinase C2 domain-containing subunit beta (O00750 whole entry, the tested form may be a part): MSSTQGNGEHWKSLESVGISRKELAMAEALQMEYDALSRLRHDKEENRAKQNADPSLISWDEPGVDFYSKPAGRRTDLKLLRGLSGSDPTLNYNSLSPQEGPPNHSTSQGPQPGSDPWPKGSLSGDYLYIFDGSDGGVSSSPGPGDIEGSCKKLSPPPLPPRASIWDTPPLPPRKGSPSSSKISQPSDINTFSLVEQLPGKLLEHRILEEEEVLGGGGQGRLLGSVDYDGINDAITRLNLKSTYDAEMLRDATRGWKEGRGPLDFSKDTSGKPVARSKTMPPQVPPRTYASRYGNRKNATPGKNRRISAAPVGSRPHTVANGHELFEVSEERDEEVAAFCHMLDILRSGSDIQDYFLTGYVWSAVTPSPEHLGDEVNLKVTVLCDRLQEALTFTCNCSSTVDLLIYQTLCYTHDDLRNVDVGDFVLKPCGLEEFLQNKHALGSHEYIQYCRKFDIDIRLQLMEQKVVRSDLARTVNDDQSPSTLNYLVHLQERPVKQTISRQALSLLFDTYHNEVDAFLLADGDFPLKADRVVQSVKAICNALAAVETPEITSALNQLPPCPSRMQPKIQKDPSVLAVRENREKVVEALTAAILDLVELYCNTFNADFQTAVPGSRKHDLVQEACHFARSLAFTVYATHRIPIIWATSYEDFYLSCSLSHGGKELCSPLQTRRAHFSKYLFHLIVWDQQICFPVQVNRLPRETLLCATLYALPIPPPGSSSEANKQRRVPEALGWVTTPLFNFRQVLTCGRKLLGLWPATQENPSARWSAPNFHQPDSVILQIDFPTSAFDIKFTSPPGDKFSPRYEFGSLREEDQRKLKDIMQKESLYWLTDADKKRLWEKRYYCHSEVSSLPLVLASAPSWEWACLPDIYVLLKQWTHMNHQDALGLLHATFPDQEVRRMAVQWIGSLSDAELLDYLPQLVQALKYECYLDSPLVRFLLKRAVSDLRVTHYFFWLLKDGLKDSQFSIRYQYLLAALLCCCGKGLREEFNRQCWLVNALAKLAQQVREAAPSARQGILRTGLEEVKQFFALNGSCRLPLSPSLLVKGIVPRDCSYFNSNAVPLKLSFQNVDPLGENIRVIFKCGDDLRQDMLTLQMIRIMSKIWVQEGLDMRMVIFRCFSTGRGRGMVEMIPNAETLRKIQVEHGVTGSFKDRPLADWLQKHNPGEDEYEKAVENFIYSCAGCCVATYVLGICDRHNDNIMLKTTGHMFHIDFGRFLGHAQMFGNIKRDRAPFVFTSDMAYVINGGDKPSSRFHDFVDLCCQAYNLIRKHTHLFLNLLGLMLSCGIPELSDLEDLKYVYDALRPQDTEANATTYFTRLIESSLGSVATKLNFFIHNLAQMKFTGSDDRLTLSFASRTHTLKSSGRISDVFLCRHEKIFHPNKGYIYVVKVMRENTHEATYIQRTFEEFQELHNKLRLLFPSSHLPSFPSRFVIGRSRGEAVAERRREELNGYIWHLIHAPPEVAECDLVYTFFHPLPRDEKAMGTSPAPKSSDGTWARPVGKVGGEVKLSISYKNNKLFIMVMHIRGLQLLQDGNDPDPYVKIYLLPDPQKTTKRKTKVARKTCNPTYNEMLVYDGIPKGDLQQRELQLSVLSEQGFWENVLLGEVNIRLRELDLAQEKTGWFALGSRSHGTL
Chain of Phosphatidylinositol 4,5-bisphosphate 3-kinase catalytic subunit gamma isoform (P48736 whole entry, the tested form may be a part, canonical isoform): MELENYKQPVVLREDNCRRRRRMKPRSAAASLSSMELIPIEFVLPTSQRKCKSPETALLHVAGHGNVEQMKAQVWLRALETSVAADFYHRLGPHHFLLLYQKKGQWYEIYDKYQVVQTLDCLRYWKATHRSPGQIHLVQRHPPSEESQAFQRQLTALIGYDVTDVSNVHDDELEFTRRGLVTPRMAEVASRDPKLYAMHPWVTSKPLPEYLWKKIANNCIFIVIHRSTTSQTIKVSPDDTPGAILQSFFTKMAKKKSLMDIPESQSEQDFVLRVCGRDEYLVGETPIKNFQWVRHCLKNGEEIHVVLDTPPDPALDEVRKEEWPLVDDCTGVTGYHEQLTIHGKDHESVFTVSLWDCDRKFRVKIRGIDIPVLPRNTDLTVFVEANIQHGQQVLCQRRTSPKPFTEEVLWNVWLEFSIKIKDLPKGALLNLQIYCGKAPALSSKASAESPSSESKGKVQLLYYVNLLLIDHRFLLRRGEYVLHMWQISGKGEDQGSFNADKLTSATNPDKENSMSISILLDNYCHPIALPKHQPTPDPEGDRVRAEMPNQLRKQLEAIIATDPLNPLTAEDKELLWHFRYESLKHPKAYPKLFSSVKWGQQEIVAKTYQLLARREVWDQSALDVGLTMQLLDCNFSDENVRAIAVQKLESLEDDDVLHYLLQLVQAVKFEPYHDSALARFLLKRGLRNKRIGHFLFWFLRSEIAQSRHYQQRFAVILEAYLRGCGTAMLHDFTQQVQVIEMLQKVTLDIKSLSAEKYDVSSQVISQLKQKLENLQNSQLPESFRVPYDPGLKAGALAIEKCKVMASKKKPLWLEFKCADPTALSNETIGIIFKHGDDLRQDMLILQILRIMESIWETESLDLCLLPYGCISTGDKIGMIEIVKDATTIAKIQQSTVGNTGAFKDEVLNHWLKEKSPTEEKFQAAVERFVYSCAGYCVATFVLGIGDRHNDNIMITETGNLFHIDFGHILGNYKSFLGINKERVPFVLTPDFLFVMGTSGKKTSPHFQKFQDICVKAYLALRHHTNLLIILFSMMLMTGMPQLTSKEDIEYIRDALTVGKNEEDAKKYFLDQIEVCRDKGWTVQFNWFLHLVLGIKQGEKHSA

Regarding `Cc1ccc([N+](=O)[O-])cc1S(=O)(=O)N(C)/N=C/c1cnc2ccc(C#N)cn12`, the IC50 came to 0.26 nM in test [1] and 0.033 µM in [2].

In turn, `Cc1nc2ccccn2c1-c1ccn(S(=O)(=O)c2ccc(F)cc2)n1` returned a half-inhibitory concentration (IC50) in [2] of 23 µM.

`Cc1ccc([N+](=O)[O-])cc1S(=O)(=O)N(C)/N=C/c1cnc2ccc(C(N)=O)cn12`: the values for the IC50 in [1] and in [2] were 780 nM and 8.96 µM, respectively.

For the compound `Cc1ccc([N+](=O)[O-])cc1S(=O)(=O)N(C)/N=C/c1cnc2ccc(C(F)(F)F)cn12`, the half-maximal inhibitory concentration (IC50) in test [1] turned out to be 14 nM; in [2] it was 0.09 µM.

Turning to `C/C(=N\NS(=O)(=O)c1cc([N+](=O)[O-])ccc1C)c1c(C)nc2ccc(Br)cn12`, the concentration for half-maximal inhibition (IC50) in test [1] was 400 nM.

As to `CCOC(=O)c1ccc2ncc(/C=N/N(C)S(=O)(=O)c3cc([N+](=O)[O-])ccc3C)n2c1`, the IC50 in test [1] came out at 340 nM; in test [2] it was 9.35 µM.

As to `O=c1cc(N2CCOCC2)oc2c(-c3ccccc3)cccc12` [LY-294002], the IC50 in test [2] worked out at 8.4 µM.

For `Cc1ccc([N+](=O)[O-])cc1S(=O)(=O)N(C)/N=C/c1cnc2ccc(Br)cn12.Cl`, the IC50 in test [3] amounted to 40 nM; in test [4], 100 nM; in test [2], 0.058 µM; in test [5], 51 nM; in test [6] it was 69 nM; in test [7] it was 19 nM. In [8], this compound showed a half-maximal inhibitory concentration (IC50) of 39 nM. This compound also came in with an Activity in test [9] of 62%.

Turning to `Cc1ccc([N+](=O)[O-])cc1S(=O)(=O)n1ccc(-c2c(C)nc3ccc(Br)cn23)n1`, the IC50 in test [2] came to 0.73 µM.

`C/C(=N\N(C)S(=O)(=O)c1cc([N+](=O)[O-])ccc1C)c1cnc2ccc(Br)cn12`: the IC50 stood at 81 nM in test [1] and 20 µM in test [2].

With `Cc1ccc2ncc(/C=N/N(C)S(=O)(=O)c3cc([N+](=O)[O-])ccc3C)n2c1`, the IC50 was 6 nM in [1] and 0.12 µM in test [2].

In the case of `Cc1ccc([N+](=O)[O-])cc1S(=O)(=O)N/N=C/c1cnc2ccc(Br)cn12`, the IC50 was 21 nM in test [1] and 9 µM in test [2].

In the case of `C/C(=N\NS(=O)(=O)c1cc([N+](=O)[O-])ccc1C)c1cnc2ccc(Br)cn12`, the IC50 in [1] is 17 nM; in test [2], 12 µM.

`C/C(=N\N(C)S(=O)(=O)c1cc([N+](=O)[O-])ccc1C)c1c(C)nc2ccc(Br)cn12`: the IC50 in [1] was 170 nM.

As to `Cc1ccc([N+](=O)[O-])cc1S(=O)(=O)N(C)/N=C/c1cnc2ccc(Cl)cn12`, the figures for the half-inhibitory concentration (IC50) in [1] and in test [2] were 0.77 nM and 0.056 µM, respectively.

On to `Cc1ccc([N+](=O)[O-])cc1S(=O)(=O)N(C)/N=C/c1cnc2ccc(F)cn12`, for which the IC50 in test [1] was 5.3 nM; in test [2] it was 0.18 µM.
